Assay results collected from several papers.
Each line is one published result; the experiments were not run side by side.

SMILES | tested on | assay | system | conditions | endpoint | result
CCN(CC)CCNc1ccc(C)c2sc3ccccc3c(=O)c12 | Zaire ebolavirus | viral replication, inhibitor | HeLa | – | IC50 | 3.27 µM
CC[C@H](C)[C@H]1C(=O)N2CCC[C@H]2C(=O)O[C@H](C(C)(C)C)C[C@@H](C)C[C@H](O)[C@H](C)C2=N[C@@H](CCC(=O)N[C@@H](Cc3ccc(OC)cc3)C(=O)N(C)[C@@H](C)C(=O)N1C)CS2 | Dengue virus | viral replication | Huh7.5 | 24 h | IC50 | 0.0033 µM
Cc1cccc(-n2ncc(Cl)c(Cl)c2=O)c1 | NCI-H23 | cell growth or viability, resazurin | – | 96 h | IC50 | 0.21 µM
CC1=C(O)C(=O)C=C2C1=CC=C1[C@@]2(C)CC[C@@]2(C)[C@@H]3C[C@](C)(C(=O)OCCCn4cc(C=O)c5ccccc54)CC[C@]3(C)CC[C@]12C | Bel-7402 | cell growth or viability, MTT | – | 48 h | IC50 | 0.77 µM
CC(C)(N)CNC(=O)C[C@H]1CC[C@]2(CC1)OO[C@]1(O2)C2CC3CC(C2)CC1C3 | Zaire ebolavirus | viral replication, inhibitor | HeLa | – | IC50 | 4.53 µM
Nc1ncn([C@@H]2O[C@H](CO)[C@@H](O)[C@H]2O)c(=O)n1 | Zaire ebolavirus | viral replication, inhibitor | Vero C1008 | 50 µM, 72 h | inhibition | 86%
c1ccc([C@@H]2C[C@H]2NC2CCNCC2)cc1 | MOLM-13 | cell growth or viability, resazurin | – | 96 h | EC50 | 0.00091 µM
CCN(CC)Cc1cc(Nc2ccnc3cc(Cl)ccc23)ccc1O | Dengue virus | viral replication, inhibitor | BHK-21, DENV2 | 50 µM, 24 h, replicon | inhibition | 76.3%
Nc1ncnc2c([C@@H]3N[C@H](CO)[C@@H](O)[C@H]3O)c[nH]c12 | Dengue virus | viral replication | Vero 76, DENV2 | 3 µM | inhibition | 11%
CC1=C(O)C(=O)C=C2C1=CC=C1[C@@]2(C)CC[C@@]2(C)[C@@H]3C[C@](C)(C(=O)O)CC[C@]3(C)CC[C@]12C | Bel-7402 | cell growth or viability, MTT | – | 48 h | IC50 | 0.79 µM
CCN(CC)CCCC(C)Nc1ccnc2cc(Cl)ccc12 (stereo not drawn) | Dengue virus | viral replication, inhibitor | BHK-21, DENV2 | 50 µM, 24 h, replicon | inhibition | 54.8%
CCN(CC)Cc1cc(Nc2ccnc3cc(Cl)ccc23)ccc1O | Zaire ebolavirus | viral replication, inhibitor | Huh-7 | 24 h | IC50 | 2.13 µM
